Source: the RNAGym collection of RNA variant scans (doi:10.1038/s41586-018-0170-7)

B1: tRNA (parent)
chain: GUUCCGUUGGCGUAAUGGUAACGCGUCUCCCUCCUAAGGAGAAGACUGCGGGUUCGAGUCCCGUACGGAACG

Variants of: B1
Experiment: yeast fitness, log relative to wild type (ln ratio); higher = fitter; tRNA-Arg(CCU), competitive growth, 37 C, 1 M NaCl
Procedure, shortened: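 BY4742 cells without the chromosomal tRNA-Arg(CCU) gene carried a combinatorial variant library on a HIS3 centromeric plasmid, from two independent transformations. After 4 generations in SC-HIS at 30 °C, pools spent ~6.5 generations (~26.5 h) in SC-HIS 1M NaCl at 37 °C, giving three outputs per input, and 125 bp paired-end Illumina reads counted the variants. Fitness is the natural log of each genotype's generations over the wild type's, with generations taken as OD-scaled log2 output/input frequency weighted by inverse variance across replicates.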

| Variant | yeast fitness (ln) |
| --- | --- |
| U2G G6U C27U C46U A70G C71U | -0.262 |
| U2G G6U C27U C46U C66U C71U | -0.246 |
| U2G G6U C27U C46U C66A A69G A70G | -0.214 |
| U2G G6U C27U C46U C66A A69G A70U | -0.0283 |
| U2G G6U C27U A43C C66A A70G C71U | -0.253 |
| G6A C27U A43C C46U C66U A69G C71U | -0.307 |
| U2G G6U C66U A70U | -0.0342 |
| U2G G6U C66U A70G | -0.154 |
| U2G G6U C27U C66A A69G A70G | -0.145 |
| U2G G6U C27U C66A A69G A70U | -0.0809 |
| U2G G6U C46U A70G | -0.104 |
| U2G G6U C46U A70U | -0.0198 |
| G6A A43C A70U C71U | -0.266 |
| U2G G6U C27U C66A A70G | -0.243 |
| U2G G6U C27U C66A A70U | -0.0251 |
| G6A A43C C66U A70G C71U | -0.26 |
| G6A C27U A43C C66A A69G A70U C71U | -0.54 |
| U2G G6U C27U A43C C66U A70G | -0.356 |
| U2G G6U C27U A43C C66U A70U | -0.219 |
| U2G G6U C27U A43C C66U A69G | -0.31 |
| G6A C27U A43C C66A A70G C71U | -0.325 |
| U2G G6U C27U C46U C66A A69G C71U | -0.293 |
| U2G G6U C66A A69G A70G C71U | -0.158 |
| U2G G6U C66A A70G C71U | -0.249 |

| Variant | yeast fitness (ln) |
| --- | --- |
| U2G G6U C27U C46U A70U | -0.176 |
| U2G G6U C27U C46U A70G | -0.156 |
| U2G G6U C27U C66U C71U | -0.31 |
| G6A C27U A43C C66A A70U C71U | -0.37 |
| U2G G6U C27U A43C C46U C66U C71U | -0.356 |
| G6A C27U A43C C46U C66A A70G | -0.191 |
| G6A C27U A43C C46U C66A A70U | -0.193 |
| G6A A43C C46U C66U A69G | -0.0394 |
| U2G G6U C27U C66A C71U | -0.168 |
| U2G G6U C27U C46U A69G A70G | -0.191 |
| U2G G6U C27U C46U A69G A70U | -0.153 |
| G6A A70U | -0.0535 |
| G6A A70G | -0.194 |
| U2G G6U C27U C66U A70G C71U | -0.312 |
| G6A A43C C46U C66U A70G C71U | -0.144 |
| G6A A43C C46U C66U A70G | -0.0403 |
| G6A A43C C46U C66U A70U | -0.183 |
| G6A C27U A43C C66U A69G A70U C71U | -0.529 |
| U2G G6U C46U C66U A69G A70U C71U | -0.39 |
| G6A A69G A70G | -0.0849 |
| G6A A69G A70U | -0.082 |
| G6A C27U A43C C46U C66A A69G A70U C71U | -0.471 |
| U2G G6U C46U A70U C71U | -0.461 |
| U2G G6U C27U A43C C66A | -0.0341 |

| Variant | yeast fitness (ln) |
| --- | --- |
| U2G G6U C27U A43C C66U | -0.298 |
| U2G G6U C27U C66U A70U | -0.342 |
| U2G G6U C27U C66U A70G | -0.207 |
| U2G G6U C27U A43C | -0.107 |
| G6A C27U A43C C46U C71U | -0.176 |
| G6A C27U | -0.0758 |
| U2G G6U C46U A69G A70U C71U | -0.311 |
| G6A C27U A43C C46U C66U A70G | -0.193 |
| G6A C27U A43C C46U C66U A70U | -0.183 |
| G6A C27U A43C C46U C66A C71U | -0.328 |
| G6A C27U A43C C66U A69G A70U | -0.452 |
| G6A C27U A43C C66U A69G A70G | -0.374 |
| U2G G6U C27U A43C C46U A69G A70G | -0.242 |
| U2G G6U C27U A43C C46U A69G A70U | -0.147 |
| U2G G6U C27U A43C A70U C71U | -0.324 |
| U2G G6U C27U A43C A69G | -0.268 |
| U2G G6U C27U A43C C46U C66U A69G | -0.317 |
| G6A A43C C66U A69G C71U | -0.51 |
| U2G G6U C27U A43C C66A A70U | -0.0378 |
| U2G G6U C27U A43C C66A A70G | -0.214 |
| U2G G6U C27U A43C C66U A69G A70U C71U | -0.411 |
| U2G G6U C27U C66U A69G | -0.275 |
| G6A A43C A69G C71U | -0.29 |
| G6A C27U A43C C66U A70G | -0.426 |

| Variant | yeast fitness (ln) |
| --- | --- |
| U2G G6U C46U C66A A69G A70U | 0.00778 |
| U2G G6U C46U C66A A69G A70G | -0.13 |
| U2G G6U C27U A69G A70G C71U | -0.363 |
| G6A A43C C66U C71U | -0.335 |
| U2G G6U A69G A70U C71U | -0.26 |
| U2G G6U C27U C46U C66A A70G | -0.376 |
| U2G G6U C27U C46U C66A A70U | -0.0141 |
| U2G G6U C27U A43C C46U C66A A69G A70U | -0.357 |
| U2G G6U C27U A43C C46U C66A A69G A70G | -0.187 |
| G6A C27U A43C C46U A69G C71U | -0.344 |
| U2G G6U C46U C66U A70G | -0.137 |
| U2G G6U C46U C66U A70U | -0.0168 |
| U2G G6U C27U C66U A69G C71U | -0.427 |
| G6A A43C A69G A70U C71U | -0.429 |
| U2G G6U C46U A69G A70G C71U | -0.217 |
| G6A A43C C66U A69G A70G | -0.35 |
| G6A A43C C66U A69G A70U | -0.3 |
| U2G G6U C27U C46U A69G A70U C71U | -0.387 |
| U2G G6U C46U C66U A69G C71U | -0.252 |
| G6A A43C C46U A70G C71U | -0.207 |
| U2G G6U C27U A43C C66U C71U | -0.381 |
| U2G G6U C27U A43C C46U A70G C71U | -0.295 |
| G6A A43C C46U C66A A70G C71U | -0.286 |
| G6A A43C C46U C66U A69G C71U | -0.558 |

| Variant | yeast fitness (ln) |
| --- | --- |
| U2G G6U C46U C66U A70U C71U | -0.643 |
| U2G G6U C27U A43C C46U C66U A70U C71U | -0.378 |
| G6A C27U A43C C46U A70U C71U | -0.239 |
| U2G G6U C27U C66U A70U C71U | -0.343 |
| G6A C27U A43C C66U | -0.0646 |
| U2G G6U C27U C46U C66A A69G A70G C71U | -0.25 |
| G6A A43C A69G A70G C71U | -0.305 |
| U2G G6U C71U | -0.173 |
| U2G G6U C27U A43C A69G A70G C71U | -0.35 |
| G6A A43C C66A A70U C71U | -0.395 |
| U2G G6U C46U C66A A69G A70U C71U | -0.646 |
| G6A C27U A43C A70G C71U | -0.304 |
| G6A C27U A43C A69G C71U | -0.353 |
| U2G G6U C27U A70U C71U | -0.227 |
| U2G G6U C66U A69G A70G C71U | -0.235 |
| U2G G6U C27U C46U C66U A69G A70G | -0.277 |
| U2G G6U C27U C46U C66U A69G A70U | -0.238 |
| U2G G6U A69G C71U | -0.17 |
| U2G G6U C27U A43C A70G C71U | -0.329 |
| G6A A43C C66U A69G A70G C71U | -0.261 |
| G6A C27U A43C C46U A69G | -0.166 |
| U2G G6U C27U A43C C66U A70G C71U | -0.316 |
| G6A | -0.0301 |
| G6A A43C C46U C71U | -0.117 |

| Variant | yeast fitness (ln) |
| --- | --- |
| U2G G6U C27U A43C C66A A70U C71U | -0.445 |
| U2G G6U C27U A43C C66A A69G C71U | -0.445 |
| U2G G6U C27U A43C A69G C71U | -0.439 |
| U2G G6U C46U C66A A70U C71U | -0.0156 |
| U2G G6U C27U A43C C46U C66A A70U C71U | -0.629 |
| G6A A69G A70G C71U | -0.263 |
| U2G G6U C46U C66A A69G C71U | -0.185 |
| U2G G6U C27U A43C C46U C66U A69G A70G C71U | -0.369 |
| U2G G6U C66A C71U | -0.108 |
| U2G G6U C27U C46U | -0.1 |
| U2G G6U C46U C66A A70G | -0.0357 |
| U2G G6U C46U C66A A70U | 0.00118 |
| G6A A43C C46U A69G C71U | -0.171 |
| G6A A43C C46U | -0.143 |
| U2G G6U C27U A43C C66U A69G A70G C71U | -0.51 |
| U2G G6U C27U A43C C46U A69G A70G C71U | -0.33 |
| G6A C27U A43C C66A A69G A70G C71U | -0.262 |
| G6A C27U A43C C46U C66A A69G A70G C71U | -0.292 |
| G6A C27U A43C C46U C66U A70U C71U | -0.435 |
| U2G G6U C66U A69G A70G | -0.251 |
| U2G G6U C66U A69G A70U | -0.409 |
| U2G G6U C27U C46U C66U A69G A70U C71U | -0.336 |
| U2G G6U A70G C71U | -0.173 |
| U2G G6U C27U C66A A70U C71U | -0.275 |

| Variant | yeast fitness (ln) |
| --- | --- |
| G6A A43C C46U C66A A69G A70G C71U | -0.207 |
| U2G G6U C27U A43C C66U A70U C71U | -0.441 |
| U2G G6U C27U A43C C66U A69G C71U | -0.645 |
| U2G G6U C27U C66U A69G A70G C71U | -0.273 |
| U2G G6U C66A A70G | -0.0514 |
| U2G G6U C66A A70U | 0.00254 |
| U2G G6U C27U C71U | -0.218 |
| G6A A43C C46U C66U | -0.00855 |
| G6A A43C C46U C66A | -0.0495 |
| U2G G6U C66U C71U | -0.203 |
| G6A A43C C46U A69G A70G C71U | -0.241 |
| U2G G6U C27U A43C C46U A69G A70U C71U | -0.418 |
| U2G G6U C27U C66U | -0.233 |
| U2G G6U C27U C66A | -0.0883 |
| U2G G6U C27U A43C C46U C66U A69G C71U | -0.375 |
| G6A C27U A43C C46U A70G C71U | -0.25 |
| U2G G6U C27U A43C C46U C66U A69G A70U C71U | -0.507 |
| G6A C27U A43C C66U A69G C71U | -0.368 |
| G6A C27U A43C C46U A69G A70U C71U | -0.441 |
| G6A A43C A70G C71U | -0.283 |
| G6A A43C C46U C66A A69G A70U | -0.317 |
| U2G G6U C66A A69G C71U | -0.101 |
| U2G G6U C27U A43C C46U C66U | -0.262 |
